Assay results reported in PubChem BioAssay.
Results filed as inconclusive are left out.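 The calls were made as follows, unless noted: active = cell viability at or below a set limit in both duplicate runs, the limit being the all-compound median minus 4 SD (cut at about 23% in these data, passing the limit was not always enough); inconclusive = no clear call, values can overlap the other calls; inactive = the rest.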

Experiments:
[1] = S. cerevisiae growth inhibition in permissive medium (OD615), pilot counter-assay for S. cerevisiae lifespan shortening project, permissive growth control (AID 705;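 active = growth inhibition above 25% in both replicates, a cutoff set 3 SD above the mean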); details: OD615, 24 h, at 10 µM, active compounds read high
In short: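 assay system = Saccharomyces cerevisiae strain carrying genetically modified DeaD replicative-lifespan system | technique = absorbance (optical density) at 615 nm | buffer or medium = permissive raffinose/galactose medium | timing = cells pre-grown 4 h, then 24 h compound exposure, 30 °C humidified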

[2] = S. cerevisiae growth inhibition in restrictive medium, OD615, pilot screen, restrictive growth control, yeast lifespan reduction project (AID 706;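 active = growth inhibition above a set limit, 3 SD over mean compound inhibition, in both replicates, cut at about 43% in these data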;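 also: modified DeaD lifespan yeast strain shifted to restrictive glucose medium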); details: OD615, 48 h, at 10 µM, active compounds read high
In short: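 System: modified S. cerevisiae. Buffer or medium: CSMM-D glucose medium. Incubation: 4 h pre-growth plus 48 h compound exposure, 30 °C. Detection: absorbance (optical density) measured at 615 nm.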

[3] = doxorubicin toxicity protection in MRP-1 cells – H69AR cells, CellTiter-Glo, duplicate, MRP-1 activator project, pilot screen (AID 807;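 active = viability increase at or above a cutoff of the median across tested compounds plus 3 SD, cut at about 8.5% in these data, passing the limit was not always enough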;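 also: compound pretreatment 18-22 h then 72 h combined with doxorubicin; 0% = doxorubicin alone and 100% = vehicle without doxorubicin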); details: H69AR viability with doxorubicin, CellTiter-Glo luminescence; at 10 µM; active compounds read high
[4] = viability of HCT116 without oncogenic beta-catenin – human colon tumor cells, pilot screen (AID 823); details: HCT116 beta-catenin knockout viability, CellTiter-Glo, 60 h; at 10 µM; active compounds read low;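 also: 0% = wells killed by 20 µM Hyamine and 100% = untreated DMSO cell wells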
[5] = viability of PTEN-null HCT116 cells – cell-based, HCT116 clonal line, CellTiter-Glo, pilot screen (AID 824;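 active = viability at or below 27.92% in each of two runs, the all-compound median minus 4 SD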;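 also: 0% = 20 µM Hyamine control and 100% = vehicle cell control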); details: HCT116 PTEN-deleted viability, 60 h, at 10 µM, active compounds read low
[6] = RAM pathway blockade in budding yeast – dse1pr::URA3 reporter, 5-FOA selection, pilot screen (AID 869;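 active = inhibition over a set limit, the all-compound mean plus 3 SD, in both replicate runs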;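 also: 0% = DMSO wells with no growth and 100% = 10 µM 1-NA-PP1 with full growth; RAM network block rescues cells from 5-FOA so hits raise OD615 growth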); details: S. cerevisiae dse1pr::URA3 5-FOA growth, OD615, 2 d; at 10 µM; active compounds read high; strain carries analog-sensitive mutant Cbk1 kinase
[7] = RAM signaling pathway blockade in yeast – S. cerevisiae, Pdr1DBD-CYC8 efflux-inhibited sensitized strain, primary screen (AID 1298;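 active = RAM network inhibition above 8.4% in each of two replicates, 3 SD over the compound average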;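 also: 0% = DMSO untreated cells without growth and 100% = 10 µM 1-NA-PP1 full growth; higher means more yeast growth rescued from 5-FOA killing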); details: S. cerevisiae cbk1-as DSE1-URA3 strain, 5-FOA growth OD615, 2 d; at 50 µM; active compounds read high

COc1ccccc1C(=O)Nc1nnc(-c2ccc(F)cc2)o1
inactive: growth inhibition [1] -8.41% | growth inhibition [2] -13.1% | viability increase [3] 0.01% | viability [4] 101% | viability [5] 101% | inhibition [6] 0.59% | RAM network inhibition [7] 2.59%

CC(=O)Nc1cc2ccc(OC(C)=O)cc2oc1=O
inactive: growth inhibition [1] -15.3% | growth inhibition [2] -13.9% | viability increase [3] -4.23% | viability [4] 107% | viability [5] 93.8% | inhibition [6] 1.62% | RAM network inhibition [7] 0.82%

O=C1c2ccccc2C(O)N1Cc1ccc2c(c1)OCO2 (stereo unspecified)
inactive: growth inhibition [1] 4.13% | growth inhibition [2] -0.895% | viability increase [3] -0.74% | viability [4] 103% | viability [5] 106% | inhibition [6] 0.38% | RAM network inhibition [7] 1.6%

COc1ccc2oc(-c3ccccc3)c(C(=O)N3CCOCC3)c2c1
inactive: growth inhibition [1] 2.58% | growth inhibition [2] -8.54% | viability increase [3] -3.95% | viability [4] 94.3% | viability [5] 90% | inhibition [6] 1.52% | RAM network inhibition [7] 5.28%

O=C(CNS(=O)(=O)c1cccc2nsnc12)NC1CCCCC1
inactive: growth inhibition [1] -8.49% | growth inhibition [2] -16.5% | viability increase [3] -1.47% | viability [4] 96.2% | viability [5] 92.3% | inhibition [6] 1.06% | RAM network inhibition [7] 1.3%

COc1ccccc1NC=C1C(=O)OC(C)(C)OC1=O
inactive: growth inhibition [1] -17.5% | growth inhibition [2] -7.71% | viability increase [3] -2.6% | viability [4] 91% | viability [5] 101% | inhibition [6] 0.955% | RAM network inhibition [7] 2.48%

Cn1c(C(=O)NCCCN2CCCC2=O)cc2c(=O)n(C)c3ccccc3c21
inactive: growth inhibition [1] -6.28% | growth inhibition [2] -1.63% | viability increase [3] -4.16% | viability [4] 108% | viability [5] 94.4% | inhibition [6] 1.69% | RAM network inhibition [7] 0.06%

O=C(Nc1ccc(Br)cc1F)c1ccncc1
inactive: growth inhibition [1] -7.26% | growth inhibition [2] -13.4% | viability increase [3] 1.37% | viability [4] 97% | viability [5] 98.6% | inhibition [6] 2.7% | RAM network inhibition [7] 5.07%

COc1ccc(N2C(=O)C3CCCN3C2c2ccc(Cl)cc2)cc1 (stereo unspecified)
inactive: growth inhibition [1] -6.21% | growth inhibition [2] -6.83% | viability increase [3] -2.6% | viability [4] 101% | viability [5] 95.5% | inhibition [6] 1.7% | RAM network inhibition [7] 2.27%

CCOC(=O)CSc1ccc2nnc(-c3ccccc3)n2n1
inactive: growth inhibition [1] -8.02% | growth inhibition [2] -9.2% | viability increase [3] -0.81% | viability [4] 108% | viability [5] 93.5% | inhibition [6] 1.15% | RAM network inhibition [7] 0.11%

CC1CCN(C(=O)c2cc(-c3ccccc3O)on2)CC1
inactive: growth inhibition [1] -10.2% | growth inhibition [2] 9.11% | viability increase [3] -0.44% | viability [4] 108% | viability [5] 91.5% | inhibition [6] 0.335% | RAM network inhibition [7] -2.14%

Cc1nc2ncnn2c(C)c1Cc1ccc(Cl)cc1F
inactive: growth inhibition [1] -9.96% | growth inhibition [2] -18.8% | viability increase [3] -1.72% | viability [4] 95.7% | viability [5] 92.2% | inhibition [6] 0.26% | RAM network inhibition [7] 6.16%

N#Cc1nc(COc2cccc(Cl)c2)oc1NCc1ccco1
inactive: growth inhibition [1] -14% | growth inhibition [2] 3.77% | viability increase [3] -2.87% | viability [4] 89% | viability [5] 89.4% | inhibition [6] 1.65% | RAM network inhibition [7] 7.41%

C=CCn1cnc2scc(-c3ccccc3)c2c1=O
inactive: growth inhibition [1] 2.71% | growth inhibition [2] 10.9% | viability increase [3] -1.68% | viability [4] 93.6% | viability [5] 84.2% | inhibition [6] 2.52% | RAM network inhibition [7] 0.21%

Cn1ccnc1SC(=O)N1c2ccccc2Sc2ccccc21
inactive: growth inhibition [1] 0.525% | growth inhibition [2] 0.605% | viability increase [3] -0.9% | viability [4] 88.8% | viability [5] 91.4% | inhibition [6] 1.25% | RAM network inhibition [7] 3.37%

COc1cc(NC(=O)C(F)(F)F)cc(OC)c1
inactive: growth inhibition [1] -10.5% | growth inhibition [2] -13.3% | viability increase [3] -0.69% | viability [4] 98.2% | viability [5] 108% | inhibition [6] 0.22% | RAM network inhibition [7] 1.3%

CN(C(=O)c1cnc2n(c1=O)CCS2)C1CCCCC1
inactive: growth inhibition [1] -9.04% | growth inhibition [2] -5.85% | viability increase [3] -0.01% | viability [4] 105% | viability [5] 110% | inhibition [6] 1.5% | RAM network inhibition [7] 3.96%

CCCc1n[nH]c2c1C(=O)CC(C)(C)C2
inactive: growth inhibition [1] -9.08% | growth inhibition [2] -9.82% | viability increase [3] -1.76% | viability [4] 95.6% | viability [5] 102% | inhibition [6] 0.98% | RAM network inhibition [7] 2.76%

Cc1cc(C)nc(NS(=O)(=O)c2ccc(NC(=O)c3ccc4c(c3)OCO4)cc2)n1
inactive: growth inhibition [1] -6.52% | growth inhibition [2] -0.9% | viability increase [3] 5.22% | viability [4] 100% | viability [5] 95.9% | inhibition [6] 1.28% | RAM network inhibition [7] -0.21%

O=C(CCc1nc2ccccc2[nH]1)N1CCN(C(=O)c2ccco2)CC1
inactive: growth inhibition [1] -9.21% | growth inhibition [2] -5.44% | viability increase [3] -0.98% | viability [4] 101% | viability [5] 96.7% | inhibition [6] 0.87% | RAM network inhibition [7] 1.88%

CCOC(=O)C1CCN(C(c2cccs2)c2sc3nc(C)nn3c2O)CC1 (stereo unspecified)
inactive: growth inhibition [1] -2.81% | growth inhibition [2] -7.96% | viability increase [3] -0.58% | viability [4] 105% | viability [5] 99.3% | inhibition [6] 0.905% | RAM network inhibition [7] 3.86%

CCNC(=O)CN(c1ccc(CC)cc1)S(C)(=O)=O
inactive: growth inhibition [1] -5% | growth inhibition [2] -18% | viability increase [3] -0.8% | viability [4] 97.9% | viability [5] 106% | inhibition [6] 0.76% | RAM network inhibition [7] 1.88%

CCOc1ncccc1C(=O)OCC(=O)Nc1cc(C(=O)OC)ccc1C(=O)OC
inactive: growth inhibition [1] -16.9% | growth inhibition [2] -12.9% | viability increase [3] -2.69% | viability [4] 90.1% | viability [5] 92.4% | inhibition [6] 2.11% | RAM network inhibition [7] 5.66%
